Measured values published in ChEMBL document CHEMBL1154054, “Novel 4-(morpholin-4-yl)-N'-(arylidene)benzohydrazides: synthesis, antimycobacterial activity and QSAR investigations” (Eur J Med Chem, 2009).

Tests used:
Assay type in all cases: functional
[1] = system: Mycobacterium tuberculosis; experiment: Antimycobacterial activity against multidrug resistant Mycobacterium tuberculosis at 0.05 ug/ml after 72 hrs by LRP assay
In short: (§1)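 Luciferase reporter phage assay on M. tuberculosis (H37Rv, or clinical isolates resistant to S, H, R and E). Each sample had two drug-free controls and four drug concentrations, incubated 72 h at 37 °C. High-titer phAE129 phage plus 0.1 M CaCl₂ was added, then 4 h at 37 °C. Equal volume D-luciferin (0.3 mM, pH 4.5 citrate) was added; RLU integrated 10 s, duplicate mean; % RLU reduction vs control.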

[2] = system: Mycobacterium tuberculosis; experiment: Antimycobacterial activity against multidrug resistant Mycobacterium tuberculosis at 0.5 ug/ml after 72 hrs by LRP assay; in short: as §1
[3] = system: Mycobacterium tuberculosis; experiment: Antimycobacterial activity against multidrug resistant Mycobacterium tuberculosis at 5 ug/ml after 72 hrs by LRP assay; in short: as §1
[4] = system: Mycobacterium tuberculosis; experiment: Antimycobacterial activity against multidrug resistant Mycobacterium tuberculosis at 10 ug/ml after 72 hrs by LRP assay; in short: as §1

SMILES | Activity [1] | Activity [2] | Activity [3] | Activity [4]
O=C(N/N=C\C=C\c1ccccc1)c1ccc(N2CCOCC2)cc1 | 55.7% | 85.67% | 91.61% | 92.1%
Cc1ccc(/C=N/NC(=O)c2ccc(N3CCOCC3)cc2)cc1 | 48.49% | 87.24% | 90.83% | 91.37%
CN(C)c1ccc(/C=N/NC(=O)c2ccc(N3CCOCC3)cc2)cc1 | 48.14% | 90.72% | 93.18% | 95.02%
O=C(N/N=C1\C=CCO1)c1ccc(N2CCOCC2)cc1 | 58.54% | 86.92% | 92.52% | 93.72%
O=C(N/N=C/c1ccc(Cl)cc1)c1ccc(N2CCOCC2)cc1 | 67.15% | 89.91% | 91.19% | 94.29%
COc1ccc(/C=N/NC(=O)c2ccc(N3CCOCC3)cc2)cc1 | 56.53% | 82.97% | 89.33% | 90.36%
O=C(N/N=C/c1ccc(O)cc1)c1ccc(N2CCOCC2)cc1 | 43.92% | 73.58% | 88.08% | 88.45%
NNC(=O)c1ccncc1 [ISONIAZID] | 84.37% | 89.6% | 95.85% | 94.7%
O=C(N/N=C/c1ccc(F)cc1)c1ccc(N2CCOCC2)cc1 | 83.22% | 86.33% | 93.28% | 95.09%
O=C(N/N=C/c1cccc([N+](=O)[O-])c1)c1ccc(N2CCOCC2)cc1 | 29.92% | 87.17% | 90.07% | 88.86%
COc1cc(/C=N/NC(=O)c2ccc(N3CCOCC3)cc2)cc(OC)c1OC | 35.83% | 96.88% | 90.29% | 90.24%
